ChEMBL document CHEMBL3097989, “Antimicrobial activity of de novo designed cationic peptides against multi-resistant clinical isolates” (Eur J Med Chem, 2014)

Legend:
Type in all cases: functional
[1] = test system: Staphylococcus haemolyticus; experiment: Antibacterial activity against Staphylococcus haemolyticus M3014 by microdilution test
Summary of the method: (§1)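 MIC by standard broth microdilution following CLSI recommendations, in Mueller Hinton broth supplemented with Ca²⁺ (20-25 mg/L) and Mg²⁺ (10-12.5 mg/L); ATCC reference strains included in the panel.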

[2] = test system: Acinetobacter sp.; experiment: Antibacterial activity against Acinetobacter sp. M7489 clinical isolate expressing blaOXA-51 and blaTEM gene by microdilution test
Summary of the method: (§2)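 MIC by standard broth microdilution following CLSI recommendations, in Mueller Hinton broth supplemented with Ca²⁺ (20-25mg/L) and Mg²⁺ (10-12.5mg/L); peptides tested against a panel of multi-resistant clinical isolates plus ATCC reference strains.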

[3] = test system: Klebsiella pneumoniae; experiment: Antibacterial activity against Klebsiella pneumoniae M11245 clinical isolate expressing blaKPC-2 and blaPER-2 gene by microdilution test; summary of the method: as §2
[4] = test system: Pseudomonas aeruginosa; experiment: Antibacterial activity against Pseudomonas aeruginosa M7728 clinical isolate expressing blaIMP gene by microdilution test; summary of the method: as §1
[5] = test system: Acinetobacter sp.; experiment: Antibacterial activity against Acinetobacter sp. M5277 clinical isolate expressing blaPER gene by microdilution test; summary of the method: as §2
[6] = test system: Enterococcus faecium; experiment: Antibacterial activity against Enterococcus faecium M6261 by microdilution test; summary of the method: as §2
[7] = test system: Acinetobacter sp.; experiment: Antibacterial activity against Acinetobacter sp. M7978 clinical isolate expressing blaIMP-1 gene by microdilution test; summary of the method: as §2
[8] = test system: Enterococcus faecalis; experiment: Antibacterial activity against Enterococcus faecalis M4992 clinical isolate expressing vanA gene by microdilution test; summary of the method: as §2
[9] = test system: Acinetobacter sp.; experiment: Antibacterial activity against Acinetobacter sp. PFAV1 clinical isolate expressing blaOXA-51, blaOXA-58 and blaPER gene by microdilution test; summary of the method: as §2
[10] = test system: Enterococcus faecium; experiment: Antibacterial activity against Enterococcus faecium PZAP95 by microdilution test; summary of the method: as §2
[11] = test system: Acinetobacter sp.; experiment: Antibacterial activity against Acinetobacter sp. M9665 clinical isolate expressing blaOXA-51 gene by microdilution test; summary of the method: as §2
[12] = test system: Klebsiella pneumoniae; experiment: Antibacterial activity against Klebsiella pneumoniae M9170 clinical isolate expressing blaOXA-GIII gene by microdilution test; summary of the method: as §2
[13] = test system: Escherichia coli; experiment: Antibacterial activity against Escherichia coli M9209 clinical isolate expressing blaKPC-2 gene by microdilution test; summary of the method: as §2
[14] = test system: Enterococcus faecalis; experiment: Antibacterial activity against Enterococcus faecalis M6983 clinical isolate expressing vanA gene by microdilution test; summary of the method: as §2
[15] = test system: Staphylococcus epidermidis; experiment: Antibacterial activity against Staphylococcus epidermidis M2931 by microdilution test; summary of the method: as §1
[16] = test system: Staphylococcus warneri; experiment: Antibacterial activity against Staphylococcus warneri M6823 clinical isolate expressing mecA gene by microdilution test; summary of the method: as §1
[17] = test system: Escherichia coli; experiment: Antibacterial activity against Escherichia coli M5306 clinical isolate expressing blaPER-2, blaCTX-M-2 and blaTEM-1 gene by microdilution test; summary of the method: as §2
[18] = test system: Staphylococcus aureus; experiment: Antibacterial activity against Staphylococcus aureus M2832 clinical isolate expressing mecA gene by microdilution test; summary of the method: as §1
[19] = test system: Staphylococcus aureus; experiment: Antibacterial activity against Staphylococcus aureus M4046 clinical isolate expressing mecA gene by microdilution test; summary of the method: as §1
[20] = test system: Staphylococcus haemolyticus; experiment: Antibacterial activity against Staphylococcus haemolyticus M2976 clinical isolate expressing mecA gene by microdilution test; summary of the method: as §1
[21] = test system: Klebsiella pneumoniae; experiment: Antibacterial activity against Klebsiella pneumoniae M1803 clinical isolate expressing blaPER-2, blaCTX-M-2, blaTEM-1, blaSHV and blaOXA-9 gene by microdilution test; summary of the method: as §2
[22] = test system: Escherichia coli; experiment: Antibacterial activity against Escherichia coli PNEU23 clinical isolate expressing blaOXA-GIII and blaTEM-1 gene by microdilution test; summary of the method: as §2
[23] = test system: Pseudomonas aeruginosa; experiment: Antibacterial activity against Pseudomonas aeruginosa ATCC 27853 by microdilution test; summary of the method: as §2
[24] = test system: Klebsiella pneumoniae; experiment: Antibacterial activity against Klebsiella pneumoniae M9491 clinical isolate expressing blaMOX gene by microdilution test; summary of the method: as §2
[25] = test system: Staphylococcus aureus; experiment: Antibacterial activity against Staphylococcus aureus P204 clinical isolate expressing ermA gene by microdilution test; summary of the method: as §1
[26] = test system: Enterococcus gallinarum; experiment: Antibacterial activity against Enterococcus gallinarum M2723 clinical isolate expressing vanC1 and vanA gene by microdilution test; summary of the method: as §2
[27] = test system: Enterococcus gallinarum; experiment: Antibacterial activity against Enterococcus gallinarum M2685 clinical isolate expressing vanC1 and vanA gene by microdilution test; summary of the method: as §2
[28] = test system: Pseudomonas aeruginosa; experiment: Antibacterial activity against Pseudomonas aeruginosa M5109 clinical isolate expressing blaVIM and blaGES-1 gene by microdilution test; summary of the method: as §1
[29] = test system: Staphylococcus saprophyticus; experiment: Antibacterial activity against Staphylococcus saprophyticus M4070 clinical isolate expressing mecA gene by microdilution test; summary of the method: as §1
[30] = test system: Enterococcus faecium; experiment: Antibacterial activity against Enterococcus faecium M2481 clinical isolate expressing vanB gene by microdilution test; summary of the method: as §2
[31] = test system: Klebsiella pneumoniae; experiment: Antibacterial activity against Klebsiella pneumoniae M9375 clinical isolate expressing blaCTX-M-2, blaTEM-1 and blaSHV-1 gene by microdilution test; summary of the method: as §2
[32] = test system: Enterococcus faecalis; experiment: Antibacterial activity against Enterococcus faecalis M6534 clinical isolate expressing vanB gene by microdilution test; summary of the method: as §2
[33] = test system: Staphylococcus hominis; experiment: Antibacterial activity against Staphylococcus hominis M2973 clinical isolate expressing mecA gene by microdilution test; summary of the method: as §1
[34] = test system: Acinetobacter sp.; experiment: Antibacterial activity against Acinetobacter sp. M5282 clinical isolate expressing blaOXA-51 gene by microdilution test; summary of the method: as §2
[35] = test system: Escherichia coli; experiment: Antibacterial activity against Escherichia coli M7859 clinical isolate expressing blaCIT gene by microdilution test; summary of the method: as §2
[36] = test system: Pseudomonas aeruginosa; experiment: Antibacterial activity against Pseudomonas aeruginosa M11005 clinical isolate expressing blaKPC-2 gene by microdilution test; summary of the method: as §2
[37] = test system: Enterococcus faecium; experiment: Antibacterial activity against Enterococcus faecium M2304 clinical isolate expressing vanA gene by microdilution test; summary of the method: as §2
[38] = test system: Staphylococcus aureus; experiment: Antibacterial activity against Staphylococcus aureus M6794 clinical isolate expressing mecA gene by microdilution test; summary of the method: as §1
[39] = test system: Klebsiella pneumoniae; experiment: Antibacterial activity against Klebsiella pneumoniae M5825 clinical isolate expressing blaGES-3 and blaCTX-M-2 gene by microdilution test; summary of the method: as §2
[40] = test system: Klebsiella pneumoniae; experiment: Antibacterial activity against Klebsiella pneumoniae M9310 clinical isolate expressing blaCTX-M-2, blaTEM-1 and blaSHV-1 gene by microdilution test; summary of the method: as §2
[41] = test system: Pseudomonas aeruginosa; experiment: Antibacterial activity against Pseudomonas aeruginosa M7723 clinical isolate expressing blaKPC-2 gene by microdilution test; summary of the method: as §1
[42] = test system: Pseudomonas aeruginosa; experiment: Antibacterial activity against Pseudomonas aeruginosa M7525 clinical isolate expressing blaSPM gene by microdilution test; summary of the method: as §1
[43] = test system: Staphylococcus epidermidis; experiment: Antibacterial activity against Staphylococcus epidermidis M2923 by microdilution test; summary of the method: as §1
[44] = test system: Enterococcus faecalis; experiment: Antibacterial activity against Enterococcus faecalis M4449 clinical isolate expressing vanA gene by microdilution test; summary of the method: as §2
[45] = test system: Staphylococcus aureus; experiment: Antibacterial activity against Staphylococcus aureus P33 clinical isolate expressing msrA gene by microdilution test; summary of the method: as §1
[46] = test system: Pseudomonas aeruginosa; experiment: Antibacterial activity against Pseudomonas aeruginosa M13513 clinical isolate expressing blaKPC-2 gene by microdilution test; summary of the method: as §2
[47] = test system: Klebsiella pneumoniae; experiment: Antibacterial activity against Klebsiella pneumoniae PFAV3 by microdilution test; summary of the method: as §2
[48] = test system: Enterococcus faecalis; experiment: Antibacterial activity against Enterococcus faecalis M6383 clinical isolate expressing vanA gene by microdilution test; summary of the method: as §2
[49] = test system: Staphylococcus cohnii; experiment: Antibacterial activity against Staphylococcus cohnii M6767 clinical isolate expressing mecA gene by microdilution test; summary of the method: as §1
[50] = test system: Enterococcus faecalis; experiment: Antibacterial activity against Enterococcus faecalis ATCC 51299 clinical isolate expressing vanB gene by microdilution test; summary of the method: as §2
[51] = test system: Staphylococcus aureus; experiment: Antibacterial activity against Staphylococcus aureus M6820 clinical isolate expressing mecA gene by microdilution test; summary of the method: as §1
[52] = test system: Enterococcus faecalis; experiment: Antibacterial activity against Enterococcus faecalis M4899 clinical isolate expressing vanB gene by microdilution test; summary of the method: as §2

**Q.** What does the source list for H-GLLKKWLKKWKEFKRIVGY-NH2?
**A.** MIC90 [1]: 8 µg/mL; MIC90 [2]: 16 µg/mL; MIC90 [3]: 16 µg/mL; MIC90 [4]: 64 µg/mL; MIC90 [5]: 8 µg/mL; MIC90 [6]: 16 µg/mL; MIC90 [7]: 8 µg/mL; MIC90 [8]: 128 µg/mL; MIC90 [9]: 16 µg/mL; MIC90 [10]: 16 µg/mL; MIC90 [11]: 32 µg/mL; MIC90 [12]: 32 µg/mL; MIC90 [13]: 64 µg/mL; MIC90 [14]: 128 µg/mL; MIC90 [15]: 16 µg/mL; MIC90 [16]: 8 µg/mL; MIC90 [17]: 4 µg/mL; MIC90 [18]: 128 µg/mL; MIC90 [19]: 128 µg/mL; MIC90 [20]: 8 µg/mL; MIC90 [21]: 32 µg/mL; MIC90 [22]: 32 µg/mL; MIC90 [23]: 64 µg/mL; MIC90 [24]: 64 µg/mL; MIC90 [25]: 64 µg/mL; MIC90 [26]: 32 µg/mL; MIC90 [27]: 16 µg/mL; MIC90 [28]: 64 µg/mL; MIC90 [29]: 32 µg/mL; MIC90 [30]: 16 µg/mL; MIC90 [31]: 64 µg/mL; MIC90 [32]: 256 µg/mL; MIC90 [33]: 4 µg/mL; MIC90 [34]: 8 µg/mL; MIC90 [35]: 32 µg/mL; MIC90 [36]: 64 µg/mL; MIC90 [37]: 16 µg/mL; MIC90 [38]: 64 µg/mL; MIC90 [39]: 8 µg/mL; MIC90 [40]: 16 µg/mL; MIC90 [41]: 64 µg/mL; MIC90 [42]: 64 µg/mL; MIC90 [43]: 16 µg/mL; MIC90 [44]: 128 µg/mL; MIC90 [45]: 128 µg/mL; MIC90 [46]: 64 µg/mL; MIC90 [47]: 128 µg/mL; MIC90 [48]: 128 µg/mL; MIC90 [49]: 16 µg/mL; MIC90 [50]: 256 µg/mL; MIC90 [51]: 128 µg/mL; MIC90 [52]: 128 µg/mL

**Q.** Which results are given for H-WPKWWKWKRRWGRKKAKKRRG-NH2?
**A.** MIC90 [1]: 16 µg/mL; MIC90 [2]: 64 µg/mL; MIC90 [3]: 1020 µg/mL; MIC90 [4]: 128 µg/mL; MIC90 [5]: 64 µg/mL; MIC90 [6]: 32 µg/mL; MIC90 [7]: 64 µg/mL; MIC90 [8]: 128 µg/mL; MIC90 [9]: 64 µg/mL; MIC90 [10]: 32 µg/mL; MIC90 [11]: 128 µg/mL; MIC90 [12]: > 1020 µg/mL; MIC90 [13]: 128 µg/mL; MIC90 [14]: 64 µg/mL; MIC90 [15]: 16 µg/mL; MIC90 [16]: 8 µg/mL; MIC90 [17]: 256 µg/mL; MIC90 [18]: 32 µg/mL; MIC90 [19]: 32 µg/mL; MIC90 [20]: 16 µg/mL; MIC90 [21]: > 1020 µg/mL; MIC90 [22]: 128 µg/mL; MIC90 [23]: 64 µg/mL; MIC90 [24]: 1020 µg/mL; MIC90 [25]: 64 µg/mL; MIC90 [26]: 32 µg/mL; MIC90 [27]: 16 µg/mL; MIC90 [28]: 128 µg/mL; MIC90 [29]: 16 µg/mL; MIC90 [30]: 32 µg/mL; MIC90 [31]: 1020 µg/mL; MIC90 [32]: 128 µg/mL; MIC90 [33]: 4 µg/mL; MIC90 [34]: 64 µg/mL; MIC90 [35]: 128 µg/mL; MIC90 [36]: 64 µg/mL; MIC90 [37]: 16 µg/mL; MIC90 [38]: 32 µg/mL; MIC90 [39]: > 1020 µg/mL; MIC90 [40]: > 1020 µg/mL; MIC90 [41]: 64 µg/mL; MIC90 [42]: 64 µg/mL; MIC90 [43]: 16 µg/mL; MIC90 [44]: 128 µg/mL; MIC90 [45]: 32 µg/mL; MIC90 [46]: 32 µg/mL; MIC90 [47]: 1020 µg/mL; MIC90 [48]: 128 µg/mL; MIC90 [49]: 16 µg/mL; MIC90 [50]: 256 µg/mL; MIC90 [51]: 64 µg/mL; MIC90 [52]: 256 µg/mL
